Source: ChEMBL document CHEMBL1129492, “Structure-activity relationships among 2-substituted 5,6-dichloro-, 4,6-dichloro-, and 4,5-dichloro-1-[(2-hydroxyethoxy) methyl]- and -1-[(1,3-dihydroxy-2-propoxy) methyl]benzimidazoles” (J Med Chem, 1996)

Experiments:
HFF = assay: Visual cytotoxicity of compound on HFF cells at time of HCMV plaque enumeration; format: functional, cell-based; details: Homo sapiens
Method in brief: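 Stationary, uninfected HFF cells in the HCMV plaque assay were scored microscopically for cytotoxicity when plaques were enumerated, after 7 days at 37 °C.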

Human betaherpesvirus 5 [1] = assay: Antiviral activity against human cytomegalovirus (HCM virus) in plaque assay; format: functional, organism-based
Method in brief: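 HCMV Towne strain (plaque-purified P_O) at ca. 100 PFU/cm² on HFF cell sheets. After adsorption, compound in growth medium was added to duplicate wells at four to eight concentrations. Incubated 7 days at 37 °C, then crystal violet staining and microscopic plaque counts. Percent plaque reduction versus no drug; IC50 from regression lines.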

KB [2] = assay: Inhibitory activity of compound against KB cell growth [>-indicates IC50/IC90 was not reached at the noted (highest) concentration tested]; format: functional, cell-based; details: Homo sapiens
Method in brief: (§1)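 KB cells plated at 3000-5000 cells/well and held overnight at 37 °C. Compound added in quadruplicate at six to eight concentrations, then 48 h at 37 °C in CO₂ (about two population doublings). Cells fixed with 95% ethanol, stained with 0.1% crystal violet, dye eluted with acidified ethanol and read at 570 nm. IC50 from regression.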

Human alphaherpesvirus 1 = assay: Antiviral activity against herpes simplex virus type 1 (HSV-1) in an ELISA assay; format: functional, organism-based
Method in brief: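 BSC-1 cells (10 000/well, MEM(E) + 10% calf serum) incubated overnight at 37 °C, then given drug in quadruplicate with HSV-1 at 100 PFU/well. After 3 days at 37 °C, plates were blocked and probed with HRP-conjugated rabbit anti-HSV-1 antibody and developed with tetramethylbenzidine. Absorbance was read at 450 and 570 nm. Percent reduction was taken versus virus without drug.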

KB [3] = assay: Inhibitory activity of compound against KB cell growth; format: functional, cell-based; details: Homo sapiens; method in brief: as §1
Human betaherpesvirus 5 [4] = assay: Antiviral activity of compound against HCM virus in yield reduction experiments; format: functional
Method in brief: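 HFF cells infected with HCMV (Towne) at moi 0.5-1 PFU/cell, then given compound serially diluted 1:3 (100 to 0.14 µM) in duplicate. After 7 days at 37 °C, one freeze-thaw cycle. Progeny virus was titered by 1:3 serial dilution on fresh HFF monolayers with plaque counting. IC90 reported.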

Human betaherpesvirus 5 [5] = assay: Antiviral activity of compound against HCMvirus in yield reduction experiments; format: functional
Method in brief: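 HCMV Towne strain (plaque-purified isolate P_O) grown on HFF cells in 96-well dishes, infected at moi 0.5-1 PFU/cell. After adsorption, compound added in 1:3 serial dilutions from 100 to 0.14 µM, in duplicate. 7 days at 37 °C, then one freeze-thaw. Progeny titred by plaque count on fresh HFF monolayers.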

| IC50 (Human betaherpesvirus 5 [1]) | IC50 (KB [2]) | IC50 (Human alphaherpesvirus 1) | IC50 (KB [3]) | IC90 (Human betaherpesvirus 5 [4]) | SMILES | IC50 (HFF) | IC90 (Human betaherpesvirus 5 [5]) |
| --- | --- | --- | --- | --- | --- | --- | --- |
| > 100 µM | > 100 µM | > 100 µM |  |  | OCC(CO)OCn1c(Br)nc2c(Cl)c(Cl)ccc21 | > 100 µM |  |
| > 100 µM |  | > 100 µM | > 100 µM |  | Nc1nc2cc(Cl)c(Cl)cc2n1COCCO | > 100 µM |  |
| 35 µM | 60 µM | 55 µM |  |  | OCC(CO)OCn1c(SCc2ccccc2)nc2c(Cl)c(Cl)ccc21 | 32 µM |  |
| 30 µM |  | > 100 µM | 35 µM |  | OCCOCn1c(SCc2ccccc2)nc2c(Cl)c(Cl)ccc21 | 32 µM |  |
| > 100 µM |  |  |  |  | Nc1nc2c(Cl)cc(Cl)cc2n1COC(CO)CO | 100 µM |  |
| > 100 µM | > 100 µM | > 100 µM |  |  | CN(C)c1nc2c(Cl)cc(Cl)cc2n1COC(CO)CO | > 100 µM |  |
| > 100 µM | > 100 µM | > 100 µM |  |  | OCC(CO)OCn1cnc2cc(Cl)c(Cl)cc21 | > 100 µM |  |
| > 100 µM | > 100 µM | > 100 µM |  |  | Nc1nc2cc(Cl)c(Cl)cc2n1COC(CO)CO | > 100 µM |  |
| > 100 µM |  | > 100 µM | > 100 µM |  | OCCOCn1c(S)nc2cc(Cl)c(Cl)cc21 | 100 µM |  |
| > 100 µM |  |  |  |  | CNc1nc2c(Cl)cc(Cl)cc2n1COC(CO)CO | 100 µM |  |
| > 100 µM |  |  |  |  | OCC(CO)OCn1c(Cl)nc2c(Cl)cc(Cl)cc21 | > 100 µM |  |
| > 100 µM |  | > 100 µM | > 100 µM |  | CNc1nc2cc(Cl)c(Cl)cc2n1COCCO | > 100 µM |  |
| > 100 µM |  | > 100 µM | > 100 µM |  | CNc1nc2c(Cl)c(Cl)ccc2n1COCCO | > 100 µM |  |
|  |  |  |  |  | OC[C@H]1O[C@@H](n2c(Cl)nc3cc(Cl)c(Cl)cc32)[C@H](O)[C@@H]1O |  | 1.4 µM |
| > 100 µM |  | 100 µM | > 100 µM |  | Nc1nc2c(Cl)cc(Cl)cc2n1COCCO |  |  |
| > 100 µM | > 100 µM | 100 µM |  | 25 µM | OCC(CO)OCn1c(Br)nc2cc(Cl)c(Cl)cc21 | > 100 µM |  |
| > 100 µM | > 100 µM | > 100 µM |  |  | CNc1nc2cc(Cl)c(Cl)cc2n1COC(CO)CO | > 100 µM |  |
| 136 µM | > 100 µM |  |  | 50 µM | OCC(CO)OCn1c(Br)nc2c(Cl)cc(Cl)cc21 | 161 µM |  |
| > 100 µM | > 100 µM | > 100 µM |  |  | CN(C)c1nc2c(Cl)c(Cl)ccc2n1COC(CO)CO | > 100 µM |  |
| > 100 µM |  | > 100 µM | > 100 µM |  | OCCOCn1c(S)nc2c(Cl)c(Cl)ccc21 | > 100 µM |  |
| > 100 µM |  | > 100 µM | > 100 µM |  | Nc1nc2c(Cl)c(Cl)ccc2n1COCCO | > 100 µM |  |
| > 100 µM | > 100 µM | > 100 µM |  |  | OCC(CO)OCn1c(SCc2ccccc2)nc2cc(Cl)c(Cl)cc21 | > 100 µM |  |
| > 100 µM | > 100 µM | > 100 µM |  |  | OCC(CO)OCn1cnc2c(Cl)c(Cl)ccc21 | > 100 µM |  |

| IC50 (Human betaherpesvirus 5 [1]) | IC50 (KB [2]) | IC50 (Human alphaherpesvirus 1) | IC50 (KB [3]) | IC90 (Human betaherpesvirus 5 [4]) | SMILES | IC50 (HFF) | IC90 (Human betaherpesvirus 5 [5]) |
| --- | --- | --- | --- | --- | --- | --- | --- |
| > 100 µM |  | > 100 µM | > 100 µM |  | OCCOCn1cnc2c(Cl)cc(Cl)cc21 | > 100 µM |  |
| > 100 µM | > 100 µM | > 100 µM |  |  | Nc1nc2c(Cl)c(Cl)ccc2n1COC(CO)CO | > 100 µM |  |
| > 100 µM |  | > 100 µM | > 100 µM |  | OCCOCn1c(Cl)nc2c(Cl)c(Cl)ccc21 | > 100 µM |  |
| > 100 µM | > 100 µM | > 100 µM |  |  | CNc1nc2c(Cl)c(Cl)ccc2n1COC(CO)CO | > 100 µM |  |
| > 100 µM | > 100 µM | > 100 µM |  |  | OCC(CO)OCn1c(Cl)nc2cc(Cl)c(Cl)cc21 | > 100 µM |  |
| > 100 µM |  | > 100 µM |  |  | CN(C)c1nc2c(Cl)cc(Cl)cc2n1COCCO |  |  |
| > 320 µM |  | > 100 µM | > 320 µM |  | OCCOCn1c(Cl)nc2cc(Cl)c(Cl)cc21 | > 320 µM |  |
| > 100 µM |  | > 100 µM | > 100 µM |  | CN(C)c1nc2cc(Cl)c(Cl)cc2n1COCCO | > 100 µM |  |
| > 100 µM | > 100 µM | 55 µM |  |  | OCC(CO)OCn1c(S)nc2cc(Cl)c(Cl)cc21 | > 100 µM |  |
| > 100 µM |  | > 100 µM | > 100 µM |  | OCCOCn1cnc2c(Cl)c(Cl)ccc21 | > 100 µM |  |
| > 100 µM |  | > 100 µM | > 100 µM |  | OCCOCn1c(Br)nc2cc(Cl)c(Cl)cc21 | > 100 µM |  |
| > 100 µM | > 100 µM | 100 µM |  |  | OCC(CO)OCn1c(Cl)nc2c(Cl)c(Cl)ccc21 | > 100 µM |  |
| > 100 µM | > 100 µM | > 100 µM |  |  | OCC(CO)OCn1c(S)nc2c(Cl)c(Cl)ccc21 | > 100 µM |  |
| > 100 µM |  | > 100 µM | > 100 µM |  | CNc1nc2c(Cl)cc(Cl)cc2n1COCCO | > 100 µM |  |
| > 100 µM |  | > 100 µM | > 100 µM |  | OCCOCn1cnc2cc(Cl)c(Cl)cc21 | > 100 µM |  |
| > 100 µM |  | > 100 µM | > 100 µM |  | OCCOCn1c(Br)nc2c(Cl)cc(Cl)cc21 | > 100 µM |  |
| 40 µM |  | 45 µM | 55 µM |  | OCCOCn1c(SCc2ccccc2)nc2cc(Cl)c(Cl)cc21 | 32 µM |  |
| 50 µM |  | > 100 µM | > 100 µM |  | OCCOCn1c(SCc2ccccc2)nc2c(Cl)cc(Cl)cc21 | 32 µM |  |
| > 100 µM |  | > 100 µM |  |  | OCCOCn1c(Cl)nc2c(Cl)cc(Cl)cc21 |  |  |
| > 100 µM |  | > 100 µM | > 100 µM |  | OCCOCn1c(Br)nc2c(Cl)c(Cl)ccc21 | > 100 µM |  |
| > 100 µM | > 100 µM | > 100 µM |  |  | OCC(CO)OCn1c(S)nc2c(Cl)cc(Cl)cc21 | > 100 µM |  |
| > 100 µM | > 100 µM | > 100 µM |  |  | CN(C)c1nc2cc(Cl)c(Cl)cc2n1COC(CO)CO | > 100 µM |  |
| > 100 µM |  | > 100 µM | > 100 µM |  | OCCOCn1c(S)nc2c(Cl)cc(Cl)cc21 | > 100 µM |  |

| SMILES | IC50 (Human betaherpesvirus 5 [1]) | IC50 (KB [2]) | IC50 (Human alphaherpesvirus 1) | IC50 (KB [3]) | IC90 (Human betaherpesvirus 5 [4]) | IC50 (HFF) | IC90 (Human betaherpesvirus 5 [5]) |
| --- | --- | --- | --- | --- | --- | --- | --- |
| Nc1nc2c(ncn2COC(CO)CO)c(=O)[nH]1 [GANCICLOVIR] |  | > 100 µM |  |  | 1.6 µM | > 100 µM |  |
| OC[C@H]1O[C@H](n2c(Br)nc3cc(Cl)c(Cl)cc32)[C@@H](O)[C@H]1O |  | > 100 µM |  |  |  |  | 0.2 µM |
